The source made the active and inactive calls. The calls are words filed in the database; no cut-off is given here.
Legend:
[1] = molecular target: T1, Platelet-derived growth factor receptor beta (Homo sapiens, UniProt P09619); experiment: Inhibition of PDGFRbeta in human MDA-MB-231 cells assessed as Akt Ser473 phosphorylation level at 2.5 uM incubated for 24 hrs in presence of PDGFRbeta siRNA by Western blot relative to untreated control; assay type: cell-based
Outline: (§1)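 Cells were transfected with control or PDGFR-β siRNA, then treated with 2.5 μM compound for 24 h. PDGFR-β-AKT-ULK1 pathway phospho-proteins were assessed by western blot: lysis in Hepes pH 7.4 / Triton buffer, 10-15% SDS-PAGE, PVDF, ECL detection, β-actin as loading control.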

[2] = molecular target: T1, Platelet-derived growth factor receptor beta; experiment: Inhibition of PDGFRbeta in human MDA-MB-231 cells assessed as mTOR Ser2448 phosphorylation level at 2.5 uM incubated for 24 hrs in absence of PDGFRbeta siRNA by Western blot relative to untreated control; assay type: cell-based; outline: as §1
MDA-MB-231 [3] = experiment: Effect on total MEK1/2 protein level in human MDA-MB-231 cells at 5 uM incubated for 24 hrs in presence of PDGFRbeta siRNA by Western blot relative to untreated control; assay type: cell-based; conditions: mda-mb-231, 24 h
MDA-MB-231 [4] = experiment: Effect on total Akt protein level in human MDA-MB-231 cells at 2.5 uM incubated for 24 hrs in presence of control siRNA by Western blot relative to untreated control; assay type: ADME, cell-based; conditions: mda-mb-231, 24 h
Outline: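 MDA-MB-231 cells were exposed for 24 h. Adherent and floating cells were pooled and lysed for 1 h at 4 °C in 50 mM Hepes pH 7.4 with 1% Triton X-100, orthovanadate, NaF, EDTA, PMSF, aprotinin and leupeptin. After 12,000 rpm clearing, equal protein was run on 10-15% SDS-PAGE and blotted to PVDF. Detection used HRP-ECL, with β-actin as loading control and densitometric quantification.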

[5] = molecular target: T1, Platelet-derived growth factor receptor beta; experiment: Inhibition of PDGFRbeta in human MDA-MB-231 cells assessed as mTOR Ser2448 phosphorylation level at 2.5 uM incubated for 24 hrs by Western blot relative to untreated control; assay type: cell-based
Outline: (§2)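 Cells were treated 24 h at several concentrations. Pooled adherent and floating cells were lysed in Hepes 50 mM pH 7.4 / 1% Triton X-100 buffer with vanadate, NaF, EDTA, PMSF, aprotinin and leupeptin. Equal protein was run on 10-15% SDS-PAGE and blotted to PVDF. PDGFR-β-AKT-ULK1 pathway phospho-proteins were probed and detected by ECL, with β-actin as loading control.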

[6] = molecular target: T1, Platelet-derived growth factor receptor beta; experiment: Inhibition of PDGFRbeta in human MDA-MB-231 cells assessed as ULK Ser317 phosphorylation level at 2.5 uM incubated for 24 hrs in presence of control siRNA by Western blot relative to untreated control; assay type: cell-based; outline: as §1
MDA-MB-231 [7] = experiment: Effect on total c-Raf protein level in human MDA-MB-231 cells at 10 uM incubated for 24 hrs in presence of PDGFRbeta siRNA by Western blot relative to untreated control; assay type: cell-based; conditions: mda-mb-231, 24 h
[8] = molecular target: T2, Dual specificity mitogen-activated protein kinase kinase; MEK1/2 (Homo sapiens) (UniProt P36507+Q02750); experiment: Inhibition of MEK1/2 in human MDA-MB-231 cells assessed as MEK1/2 Ser217/221 phosphorylation level at 5 uM incubated for 24 hrs in presence of PDGFRbeta siRNA by Western blot relative to untreated control; assay type: cell-based
T2 sequence (P36507 whole entry, looked up): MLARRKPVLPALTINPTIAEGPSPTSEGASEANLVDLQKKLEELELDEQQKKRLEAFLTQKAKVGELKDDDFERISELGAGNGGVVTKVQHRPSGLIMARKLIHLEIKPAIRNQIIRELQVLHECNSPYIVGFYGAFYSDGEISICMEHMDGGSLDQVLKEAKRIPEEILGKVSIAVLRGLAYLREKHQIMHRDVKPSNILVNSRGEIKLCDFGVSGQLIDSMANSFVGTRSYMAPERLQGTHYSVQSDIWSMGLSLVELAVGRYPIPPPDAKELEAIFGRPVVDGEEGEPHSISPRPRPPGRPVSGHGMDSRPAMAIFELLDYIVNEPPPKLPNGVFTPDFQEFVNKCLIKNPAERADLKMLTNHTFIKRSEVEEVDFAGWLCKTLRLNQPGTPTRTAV
T2 sequence (Q02750 whole entry, looked up): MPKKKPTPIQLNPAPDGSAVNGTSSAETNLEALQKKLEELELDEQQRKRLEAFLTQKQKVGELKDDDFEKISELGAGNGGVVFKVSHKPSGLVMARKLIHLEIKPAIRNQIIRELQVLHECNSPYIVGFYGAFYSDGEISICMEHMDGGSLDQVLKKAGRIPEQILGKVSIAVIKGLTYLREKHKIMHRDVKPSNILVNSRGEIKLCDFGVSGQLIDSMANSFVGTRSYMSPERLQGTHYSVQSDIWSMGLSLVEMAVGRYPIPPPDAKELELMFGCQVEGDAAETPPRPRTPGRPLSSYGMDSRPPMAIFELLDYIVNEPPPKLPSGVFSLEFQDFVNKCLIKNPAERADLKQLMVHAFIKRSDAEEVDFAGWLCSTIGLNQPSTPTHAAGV

MDA-MB-231 [9] = experiment: Antiproliferative activity against human MDA-MB-231 cells incubated for 72 hrs by MTT assay; assay type: functional, cell-based; conditions: MDA-MB-231, 72 h
Outline: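 MDA-MB-231 cells grown in DMEM with 10% FBS under 5% CO2 were seeded at 5×10^4 cells/ml. After 24 h, a concentration series was added for 24, 48 or 72 h and viability was read by MTT. IC50 is mean ± SD of triplicates.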

[10] = molecular target: T1, Platelet-derived growth factor receptor beta; experiment: Inhibition of PDGFRbeta in human MDA-MB-231 cells assessed as Akt Thr305 phosphorylation level at 2.5 uM incubated for 24 hrs in presence of PDGFRbeta siRNA by Western blot relative to untreated control; assay type: cell-based; outline: as §1
MDA-MB-231 [11] = experiment: Induction of autophagy in human MDA-MB-231 cells assessed as change in LC3-2 protein level at 2.5 uM incubated for 24 hrs in presence of PDGFRbeta siRNA by Western blot method relative to untreated control; assay type: functional
Outline: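 Before treatment, MDA-MB-231 cells were transfected with control or PDGFR-β siRNA, then exposed to 2.5 μM compound for 24 h. Lysates of pooled adherent and floating cells were immunoblotted (10-15% SDS-PAGE, PVDF, ECL) for PDGFR-β-AKT-ULK1 autophagy signalling markers, with β-actin as loading control.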

MDA-MB-436 = experiment: Antiproliferative activity against human MDA-MB-436 cells incubated for 24 hrs by MTT assay; assay type: functional, cell-based; conditions: MDA-MB-436, 24 h
[12] = molecular target: T1, Platelet-derived growth factor receptor beta; experiment: Inhibition of PDGFRbeta in human MDA-MB-231 cells assessed as Akt Thr305 phosphorylation level at 2.5 uM incubated for 24 hrs in presence of control siRNA by Western blot relative to untreated control; assay type: cell-based; outline: as §1
MDA-MB-231 [13] = experiment: Inhibition of cell migration in human MDA-MB-231 cells at 2.5 to 10 uM incubated for 24 hrs by scratch wound healing assay; assay type: functional, cell-based
Outline: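 Cells were grown to confluence and the monolayer was scratched with a longitudinally cut 10 μL tip. Cells were treated with 2.5, 5.0 or 10 μM compound for 24 h and wound closure was viewed by phase-contrast microscopy.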

[14] = molecular target: T2, Dual specificity mitogen-activated protein kinase kinase; MEK1/2 (Homo sapiens); experiment: Inhibition of MEK1/2 in human MDA-MB-231 cells assessed as MEK1/2 Ser217/221 phosphorylation level at 2.5 uM incubated for 24 hrs in presence of PDGFRbeta siRNA by Western blot relative to untreated control; assay type: cell-based
MDA-MB-231 [15] = experiment: Induction of apoptosis in human MDA-MB-231 cells at 2.5 to 10 uM incubated for 24 hrs by Annexin V/propidium iodide staining based flow cytometry; assay type: functional, cell-based
[16] = molecular target: T1, Platelet-derived growth factor receptor beta; experiment: Inhibition of PDGFRbeta in human MDA-MB-231 cells assessed as PDGFRbeta Tyr740 phosphorylation level at 10 uM incubated for 24 hrs by Western blot relative to untreated control; assay type: cell-based; outline: as §2
MDA-MB-231 [17] = experiment: Induction of autophagy in human MDA-MB-231 cells co-transfected with GFP-mRFP-LC3 assessed as increase in LC3 puncta aggregation at 2.5 uM by fluorescence micrsocpy; assay type: functional, cell-based
Outline: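 Cells were transfected with a GFP/mRFP-LC3 plasmid and incubated with 2.5 μM compound. GFP-LC3 puncta were then observed by fluorescence microscopy.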

MDA-MB-231 [18] = experiment: Effect on total MEK1/2 protein level in human MDA-MB-231 cells at 10 uM incubated for 24 hrs in presence of PDGFRbeta siRNA by Western blot relative to untreated control; assay type: cell-based; conditions: mda-mb-231, 24 h
[19] = molecular target: T1, Platelet-derived growth factor receptor beta; experiment: Inhibition of PDGFRbeta in human MDA-MB-231 cells assessed as ULK Ser317 phosphorylation level at 2.5 uM incubated for 24 hrs in presence of PDGFRbeta siRNA by Western blot relative to untreated control; assay type: cell-based; outline: as §1
[20] = molecular target: T1, Platelet-derived growth factor receptor beta; experiment: Inhibition of PDGFRbeta in human MDA-MB-231 cells assessed as Akt Ser473 phosphorylation level at 2.5 uM incubated for 24 hrs in presence of control siRNA by Western blot relative to untreated control; assay type: cell-based; outline: as §1

T1 sequence (P09619 whole entry): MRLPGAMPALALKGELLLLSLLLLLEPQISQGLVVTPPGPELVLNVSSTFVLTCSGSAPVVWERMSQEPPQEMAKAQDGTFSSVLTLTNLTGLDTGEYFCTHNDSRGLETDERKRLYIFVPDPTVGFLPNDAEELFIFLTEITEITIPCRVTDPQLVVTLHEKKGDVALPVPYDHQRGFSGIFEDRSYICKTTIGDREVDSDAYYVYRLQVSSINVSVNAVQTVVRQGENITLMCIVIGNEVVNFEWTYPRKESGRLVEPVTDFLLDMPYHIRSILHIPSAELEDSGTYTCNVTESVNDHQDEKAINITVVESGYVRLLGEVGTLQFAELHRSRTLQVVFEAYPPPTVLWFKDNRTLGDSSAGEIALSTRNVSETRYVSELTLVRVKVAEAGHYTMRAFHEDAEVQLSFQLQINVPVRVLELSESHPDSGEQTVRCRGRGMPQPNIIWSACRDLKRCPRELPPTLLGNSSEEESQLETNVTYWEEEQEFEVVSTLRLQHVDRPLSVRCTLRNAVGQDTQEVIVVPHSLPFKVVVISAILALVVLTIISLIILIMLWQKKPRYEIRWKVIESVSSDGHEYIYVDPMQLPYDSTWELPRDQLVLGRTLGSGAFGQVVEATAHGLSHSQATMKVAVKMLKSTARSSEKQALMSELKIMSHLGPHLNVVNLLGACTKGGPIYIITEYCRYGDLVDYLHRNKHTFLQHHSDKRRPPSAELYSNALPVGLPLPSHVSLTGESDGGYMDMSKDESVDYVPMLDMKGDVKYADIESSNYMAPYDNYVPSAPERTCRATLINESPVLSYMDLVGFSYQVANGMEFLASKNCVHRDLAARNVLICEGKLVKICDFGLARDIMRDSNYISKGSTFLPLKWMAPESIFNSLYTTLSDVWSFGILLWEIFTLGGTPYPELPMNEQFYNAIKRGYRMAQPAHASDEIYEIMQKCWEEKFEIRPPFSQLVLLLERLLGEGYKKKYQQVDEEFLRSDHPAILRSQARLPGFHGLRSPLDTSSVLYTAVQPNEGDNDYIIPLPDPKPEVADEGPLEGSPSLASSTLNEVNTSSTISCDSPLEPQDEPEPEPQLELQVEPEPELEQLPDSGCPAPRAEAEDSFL

COc1cccc(Nc2cc(N3CCN(C(=O)Nc4ccc(C(F)(F)F)cc4)CC3)ncn2)c1
fold change (FC) [1]: 0.52
fold change (FC) [2]: 0.21
fold change (FC) (MDA-MB-231 [3]): 1.08
fold change (FC) (MDA-MB-231 [4]): 0.86
fold change (FC) [5]: 0.74
fold change (FC) [6]: 3.21
fold change (FC) (MDA-MB-231 [7]): 1.23
fold change (FC) [8]: 1.05
IC50 (MDA-MB-231 [9]): 630 nM
fold change (FC) [10]: 0.04
fold change (FC) (MDA-MB-231 [11]): 3.01
IC50 (MDA-MB-436): 2360 nM
fold change (FC) [12]: 0.1
inhibition (MDA-MB-231 [13]): Active
fold change (FC) [14]: 1.12
Activity (MDA-MB-231 [15]): Active
fold change (FC) [16]: 0.61
Activity (MDA-MB-231 [17]): Active
fold change (FC) (MDA-MB-231 [18]): 1.03
fold change (FC) [19]: 3.46
fold change (FC) [20]: 0.88

Source: ChEMBL document CHEMBL4130442, “Design, synthesis and structure-activity relationship studies of a focused library of pyrimidine moiety with anti-proliferative and anti-metastasis activities in triple negative breast cancer” (Eur J Med Chem, 2017)
